Laboratory results taken from ChEMBL document CHEMBL4257543, “Structural optimization and antibacterial evaluation of rhodomyrtosone B analogues against MRSA strains” (Medchemcomm, 2018).
In brackets after ≈: the same amount, converted by molar mass. Activity calls are given as the source filed them.

Legend:
Paenibacillus polymyxa = assay: Antibacterial activity against Bacillus polymyxa ATCC 842 by micro dilution susceptibility test; type: functional
In short: (§1)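 Microbroth dilution MIC in Mueller–Hinton broth following CLSI guidelines, with vancomycin as positive control; assays run at least in triplicate.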

Enterococcus faecalis = assay: Antibacterial activity against Enterococcus faecalis ATCC 29212 by micro dilution susceptibility test; type: functional; in short: as §1
Staphylococcus aureus [1] = assay: Induction of cytoplasmic membrane hyperpolarization in methicillin-resistant Staphylococcus aureus JCSC 4788 at 4 to 8 times MIC measured up to 9 mins by Disc3(5) staining based fluorescence spectrophotometric method; type: functional, organism-based
In short: (§2)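 Exponential-phase MRSA JCSC 4788 washed and set to OD620 0.1 in 5 mM HEPES pH 7. Cells loaded with 0.4 μM DiSC3(5) plus 100 mM KCl for 20 min at 37 °C with agitation. Compound added at 0.5–8× MIC and fluorescence followed at ex 660/em 670 nm; mean ± SD.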

Staphylococcus aureus [2] = assay: Induction of morphological changes in methicillin-resistant Staphylococcus aureus JCSC 4788 assessed as cytoplasmic membrane disruption at 4 times MIC measured after 3 hrs scanning electron microscopic analysis; type: functional, organism-based
In short: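 Exponential-phase MRSA JCSC 4788 treated at 37 °C and washed. Cells prefixed overnight in 0.1 M phosphate pH 7.2 with 2% glutaraldehyde and 2.5% paraformaldehyde, then post-fixed in 1% OsO4 for 2 h. Samples ethanol-dehydrated, freeze-dried, gold-coated and imaged by SEM.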

[3] = tested on: Staphylococcus epidermidis; assay: Antibacterial activity against Staphylococcus epidermidis ATCC 12228 by micro dilution susceptibility test; type: functional; in short: as §1
[4] = Selectivity ratio of IC50 for mouse RAW264.7 cells to MIC for methicillin-resistant Staphylococcus aureus JCSC 4788; type: toxicity
In short: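 Ratio of 24 h MTT cytotoxicity IC50 (compound 1.5625–100 μg mL−1, 0.5% DMSO control) to MIC against MRSA JCSC 4788 from CLSI microbroth dilution in MHB; IC50 values expressed as mean ± SD.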

Staphylococcus aureus [5] = assay: Antibacterial activity against methicillin-resistant Staphylococcus aureus JCSC 4788 at sub-MIC re-passaged at 24 hrs intervals for 20 times by micro dilution susceptibility test; type: functional, organism-based
In short: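 Exponential-phase MRSA JCSC 4788 at 37 °C passaged into fresh MHB containing compound at a sub-inhibitory concentration and re-passaged at 24 h intervals up to at least 20 passages; MIC then redetermined by CLSI microbroth dilution in MHB. Resistance defined as a more than 4-fold increase over the initial MIC.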

Staphylococcus aureus [6] = assay: Induction of cytoplasmic membrane hyperpolarization in methicillin-resistant Staphylococcus aureus JCSC 4788 at 1 to 2 times MIC measured after 2 mins by Disc3(5) staining based fluorescence spectrophotometric method; type: functional, organism-based; in short: as §2
[7] = Selectivity ratio of MIC for vancomycin-resistant Enterococcus faecium to MIC for methicillin-resistant Staphylococcus aureus JCSC 4788; type: functional
Staphylococcus aureus [8] = assay: Induction of cytoplasmic membrane depolarization in methicillin-resistant Staphylococcus aureus JCSC 4788 at 0.5 to 2 times MIC measured within 1 min by Disc3(5) staining based fluorescence spectrophotometric method; type: functional, organism-based; in short: as §2
Shigella dysenteriae = assay: Antibacterial activity against Shigella dysenteriae CMCC 51252 by micro dilution susceptibility test; type: functional
In short: (§3)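 Microbroth dilution MIC in Mueller–Hinton broth following CLSI guidelines, vancomycin as positive control; resazurin added as visible growth indicator. Assays run at least in triplicate.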

SF-268 = assay: Cytotoxicity against human SF268 cells by MTT assay; type: cell-based
In short: (§4)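 MTT viability assay after 24 h exposure to compound at 1.5625–100 µg mL⁻¹; control cells received DMSO at 0.5% (highest test-well level); IC50 given as mean ± SD of at least triplicate runs.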

RAW264.7 = assay: Cytotoxicity against mouse RAW264.7 cells by MTT assay; type: cell-based; in short: as §4
MCF7 = assay: Cytotoxicity against human MCF7 cells by MTT assay; type: cell-based; in short: as §4
Staphylococcus aureus [9] = assay: Antibacterial activity against methicillin-resistant Staphylococcus aureus JCSC 4788 in Balb/c mouse skin infection model assessed as reduction in skin ulcer formation at 40 ug administered as single dose via intradermal route measured 3 to 8 days post-infection; type: functional, organism-based
In short: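 Female BALB/c mice (18–20 g) injected intradermally in abdominal skin with 0.1 mL of MRSA JCSC 4788 (1×10^8 CFU) mixed with a single 40 μg dose in DMSO; DMSO-vehicle controls. Body weight and lesion size recorded daily for 11 days, ulcers imaged at 3 and 8 days; n = 6, mean ± SD.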

Candida albicans = assay: Antibacterial activity against Candida albicans ATCC 10231 by micro dilution susceptibility test; type: functional; in short: as §1
Staphylococcus aureus [10] = assay: Selectivity ratio of MIC for methicillin-resistant Staphylococcus aureus JCSC 3063 to MIC for methicillin-resistant Staphylococcus aureus JCSC 4788; type: functional
Staphylococcus aureus [11] = assay: Antibacterial activity against Staphylococcus aureus ATCC 6538 by micro dilution susceptibility test; type: functional; in short: as §3
Staphylococcus aureus [12] = assay: Selectivity ratio of MIC for methicillin-resistant Staphylococcus aureus JCSC 4744 to MIC for methicillin-resistant Staphylococcus aureus JCSC 4788; type: functional

For `CCCCCCCC(=O)c1c(O)cc(O)c2c1OC1=C(C(=O)C(C)(C)C(=O)C1(C)C)C2CC(C)C` (centres undefined), the MIC (Paenibacillus polymyxa) was over 32 µg/mL, the MIC (Enterococcus faecalis) was 0.25 µg/mL (≈ 0.516 µM) and the Activity (Staphylococcus aureus [1]) was “Active”. The Activity (Staphylococcus aureus [2]) was “Active”, the MIC [3] was 0.25 µg/mL (≈ 0.516 µM) and the Selectivity ratio [4] was 22.4. The Activity (Staphylococcus aureus [5]) was “Active”, the Activity (Staphylococcus aureus [6]) was “Active” and the Selectivity ratio [7] was 0.5 to 2. For the same compound, the Activity (Staphylococcus aureus [8]) was “Active”, the MIC (Shigella dysenteriae) was over 32 µg/mL and the IC50 (SF-268) was 10.2 µg/mL (≈ 20.9 µM). The IC50 (RAW264.7) was 5.6 µg/mL (≈ 11.6 µM), the IC50 (MCF7) was 9.98 µg/mL (≈ 20.6 µM) and the Activity (Staphylococcus aureus [9]) was “Active”. For the same compound, the MIC (Candida albicans) was over 32 µg/mL, the Selectivity ratio (Staphylococcus aureus [10]) was 0.5 - 2 and the MIC (Staphylococcus aureus [11]) was 0.25 µg/mL (≈ 0.516 µM). The Selectivity ratio (Staphylococcus aureus [12]) was 0.5 - 2.
